According to ChEMBL document CHEMBL1126149, “Centrally acting alpha 1-adrenoceptor agonists based on hexahydronaphth[2,3-b]-1,4-oxazines and octahydrobenzo[g]quinolines” (1992):

What was measured:
[1] = species: Rattus norvegicus; assay: alpha-1/alpha-2-agonistic activity by measuring their potency in pithed rat based on noradrenaline; format: functional
How it was run: (§1)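 Pithed rats with jugular vein catheter for iv dosing and carotid catheter for arterial pressure, about 15 min equilibration. Single increasing iv doses are given and the rise in diastolic pressure is read to build a dose-response curve. pD2 is taken from that curve; efficacy is relative to noradrenaline. n = 3.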

[2] = biological target: T1, Adrenergic receptor alpha-1 (Homo sapiens) (UniProt P35348+P25100+P35368); assay: Alpha-1-adrenergic activity as efficacy in rabbit ear artery relative to noradrenaline; format: functional, tissue-based; conditions: Oryctolagus cuniculus, target entry is the homologue from another species
How it was run: (§2)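 Isolated rabbit ear artery segment, circular smooth muscle tension measured isometrically; cocaine blocks neuronal uptake, rauwolscine blocks α2-receptors. Cumulative noradrenaline curve (10^-10–10^-5 M) sets the maximum, then after washout a cumulative curve for the test drug. pD2 = −log molar concentration giving 50% of NA maximum; efficacy = drug maximum relative to NA. n = 3-5.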

[3] = biological target: T1, Adrenergic receptor alpha-1 (Homo sapiens); assay: alpha-1-adrenergic activity by measuring their potency in rabbit ear artery based on noradrenaline; format: functional, tissue-based; conditions: Oryctolagus cuniculus, target entry is the homologue from another species; how it was run: as §2
[4] = species: Rattus norvegicus; assay: Alpha-1/Alpha-2-agonistic activity by measuring their potency in pithed rat based on noradrenaline; format: functional; how it was run: as §1
[5] = species: Rattus norvegicus; assay: Alpha-1/Alpha-2-agonistic activity by measuring their efficacy in pithed rat based on noradrenaline; format: functional; how it was run: as §1
[6] = species: Rattus norvegicus; assay: Change in blood pressure was reported in pithed rat; format: functional; how it was run: as §1
[7] = biological target: T1, Adrenergic receptor alpha-1 (Homo sapiens); assay: Alpha-1-adrenergic activity as potency in rabbit ear artery compared to noradrenaline; format: functional, tissue-based; conditions: Oryctolagus cuniculus, target entry is the homologue from another species; how it was run: as §2
[8] = species: Rattus norvegicus; assay: Alpha-1/alpha-2-agonistic activity by measuring their efficacy in pithed rat based on noradrenaline; format: functional; how it was run: as §1
[9] = biological target: T1, Adrenergic receptor alpha-1 (Homo sapiens); assay: alpha-1-adrenergic activity by measuring their efficacy in rabbit ear artery based on noradrenaline; format: functional, tissue-based; conditions: Oryctolagus cuniculus, target entry is the homologue from another species; how it was run: as §2
[10] = species: Rattus norvegicus; assay: alpha-1/alpha-2-agonistic activity by measuring their efficacy in pithed rat based on noradrenaline; format: functional; how it was run: as §1
[11] = biological target: T1, Adrenergic receptor alpha-1 (Homo sapiens); conditions: Oryctolagus cuniculus; Artery
[12] = biological target: T1, Adrenergic receptor alpha-1 (Homo sapiens); conditions: Oryctolagus cuniculus; Artery; remark: listed apart in the source
[13] = species: Rattus norvegicus; assay: Alpha-1/alpha-2-agonistic activity by measuring their potency in pithed rat based on noradrenaline; format: functional; how it was run: as §1

COc1ccc(SC)c2c1CC1C(C2)OC(C)CN1C (centres undefined)
pD2 [1]: <4
E [2]: 67
pD2 [3]: 5.83

CCCN1CCOC2Cc3c(SC)ccc(OC)c3CC21 (centres undefined)
pD2 [4]: 6.18
E [5]: 38
E [2]: 98
Increase in blood pressure (P/R) [6]: -76%
pD2 [7]: 6.78

CCC1CN(C)C2Cc3c(OC)ccc(SC)c3CC2O1 (centres undefined)
pD2 [4]: 6.1
E [5]: 20
E [2]: 42
Increase in blood pressure (P/R) [6]: 0%
pD2 [7]: 5.35

COc1ccc(SC)c2c1CC1C(CCCN1C)C2 (stereo in doubt; 33) [listing 1 of 2 here]
E [2]: 109
pD2 [7]: 8.4

COc1ccc(SC)c2c1CC1C(CCCN1C)C2 (stereo in doubt; trans)
pD2 [4]: 6.92
E [5]: 72
Increase in blood pressure (P/R) [6]: -79%

COc1ccc(SC)c2c1CC1C(CCCN1C)C2 (stereo in doubt; 33) [listing 2 of 2 here]
pD2 [4]: 7.36
E [5]: 85
Increase in blood pressure (P/R) [6]: -87%

CCSc1ccc(OC)c2c1CC1CCCN(C)C1C2 (stereo in doubt) [listing 1 of 2 here]
pD2 [7]: < 4

COc1ccc(SC)c2c1CC1C(CCCN1C)C2 (stereo in doubt; cis) [listing 1 of 2 here]
pD2 [4]: <4

COc1ccc(SC)c2c1C[C@H]1[C@@H](C2)OCCN1C (stereo in doubt; 15) [listing 1 of 2 here]
E [2]: 100
pD2 [7]: 5.4

COc1ccc([N+](=O)[O-])c2c1CC1C(C2)OCCN1C (centres undefined)
pD2 [1]: 6
E [8]: 17
E [2]: 85
Increase in blood pressure (P/R) [6]: -22%
pD2 [3]: 5.45

COc1ccc(SC)c2c1C[C@@H](N)CC2
pD2 [4]: 7.92
E [5]: 73
E [2]: 98
Increase in blood pressure (P/R) [6]: -94%
pD2 [7]: 7.48

CCSc1ccc(OC)c2c1CC1CCCN(C)C1C2 (stereo in doubt; 31) [listing 1 of 2 here]
E [2]: 97
pD2 [7]: 6.46

CCN1CCOC2Cc3c(SC)ccc(OC)c3CC21 (centres undefined)
pD2 [4]: 6.84
E [5]: 79
E [2]: 98
Increase in blood pressure (P/R) [6]: -84%
pD2 [7]: 7.42

COc1ccc(SC)c2c1CC1C(CCCN1C)C2 (stereo in doubt; cis) [listing 2 of 2 here]
pD2 [7]: < 4

COc1ccc(SC)c2c1C[C@H]1[C@@H](C2)OCCN1C (stereo in doubt; 14) [listing 1 of 2 here]
E [9]: 110
pD2 [3]: 7.5

COc1ccc(SC)c2c1C[C@H]1[C@@H](C2)OCCN1C (stereo in doubt; 15) [listing 2 of 2 here]
pD2 [4]: 6.19
E [5]: 23
Increase in blood pressure (P/R) [6]: -40%

CCSc1ccc(OC)c2c1CC1OCCN(C)C1C2 (centres undefined)
pD2 [1]: 6.48
E [8]: 86
E [2]: 95
Increase in blood pressure (P/R) [6]: -80%
pD2 [3]: 8.2

COc1ccc(SC)c2c1C[C@H]1[C@@H](C2)OCCN1C (stereo in doubt; 14) [listing 2 of 2 here]
pD2 [1]: 6.74
E [10]: 76
Increase in blood pressure (P/R) [6]: -79%

CCSc1ccc(OC)c2c1CC1CCCN(C)C1C2 (stereo in doubt) [listing 2 of 2 here]
pD2 [4]: 6.12
E [5]: 18
Increase in blood pressure (P/R) [6]: -25%

CCN1CC(C)OC2Cc3c(SC)ccc(OC)c3CC21 (centres undefined)
pD2 [4]: 6.45
E [5]: 29
E [2]: 93
Increase in blood pressure (P/R) [6]: -34%
pD2 [7]: 6.47

NC[C@H](O)c1ccc(O)c(O)c1
PD2 [11]: 7.7
E [12]: 100

COc1ccc(Cl)c2c1CC1C(C2)OCCN1C (centres undefined)
pD2 [13]: 5.89
E [5]: 40
E [2]: 89
Increase in blood pressure (P/R) [6]: -5%
pD2 [7]: 5.97

CCSc1ccc(OC)c2c1CC1CCCN(C)C1C2 (stereo in doubt; 31) [listing 2 of 2 here]
pD2 [4]: 6.68
E [5]: 80
Increase in blood pressure (P/R) [6]: -93%
